Assay results published in ChEMBL document CHEMBL2046381, “Defining the mechanism of action and enzymatic selectivity of psammaplin A against its epigenetic targets” (J Med Chem, 2012).
pIC50: −log10 of the molar value. Active and inactive are the calls of the source.

Key:
[1] = target: T1, Histone deacetylase-like amidohydrolase (Alcaligenes sp. (strain DSM 11172) (Bordetella sp. (strain FB188))) (UniProt Q70I53); assay: Inhibition of Bordetella sp. (strain FB188) N-terminus His-tagged HDAH expressed in Escherichia coli BL21 (DE3) up to 100 uM; conditions: Alcaligenaceae bacterium FB188
T1 sequence (whole entry): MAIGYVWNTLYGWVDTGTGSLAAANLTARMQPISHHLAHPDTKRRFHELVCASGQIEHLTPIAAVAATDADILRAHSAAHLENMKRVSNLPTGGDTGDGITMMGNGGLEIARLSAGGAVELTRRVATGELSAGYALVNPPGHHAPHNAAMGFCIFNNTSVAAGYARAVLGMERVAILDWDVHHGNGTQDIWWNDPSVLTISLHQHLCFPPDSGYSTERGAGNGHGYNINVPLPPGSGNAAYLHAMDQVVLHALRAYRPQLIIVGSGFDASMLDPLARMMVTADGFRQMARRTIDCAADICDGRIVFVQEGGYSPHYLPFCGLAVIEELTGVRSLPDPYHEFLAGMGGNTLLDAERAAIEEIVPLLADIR
How it was run: (§1)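 Recombinant N-terminal His6-tagged HDAH from Bordetella strain FB188, expressed in E. coli BL21, purified on zinc-loaded His-Trap column, eluted with 500 mM imidazole, dialyzed into assay buffer (>98% pure by SDS-PAGE). Tested directly against compounds; thiols generated in situ from disulfides with TCEP.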

[2] = target: DNA (cytosine-5)-methyltransferase 1 (Homo sapiens, UniProt P26358); assay: Inhibition of full length N-terminal His6-tagged human DNMT1 at 120 uM after 1 hr by fluorescence analysis
DNA (cytosine-5)-methyltransferase 1, sequence (P26358 whole entry): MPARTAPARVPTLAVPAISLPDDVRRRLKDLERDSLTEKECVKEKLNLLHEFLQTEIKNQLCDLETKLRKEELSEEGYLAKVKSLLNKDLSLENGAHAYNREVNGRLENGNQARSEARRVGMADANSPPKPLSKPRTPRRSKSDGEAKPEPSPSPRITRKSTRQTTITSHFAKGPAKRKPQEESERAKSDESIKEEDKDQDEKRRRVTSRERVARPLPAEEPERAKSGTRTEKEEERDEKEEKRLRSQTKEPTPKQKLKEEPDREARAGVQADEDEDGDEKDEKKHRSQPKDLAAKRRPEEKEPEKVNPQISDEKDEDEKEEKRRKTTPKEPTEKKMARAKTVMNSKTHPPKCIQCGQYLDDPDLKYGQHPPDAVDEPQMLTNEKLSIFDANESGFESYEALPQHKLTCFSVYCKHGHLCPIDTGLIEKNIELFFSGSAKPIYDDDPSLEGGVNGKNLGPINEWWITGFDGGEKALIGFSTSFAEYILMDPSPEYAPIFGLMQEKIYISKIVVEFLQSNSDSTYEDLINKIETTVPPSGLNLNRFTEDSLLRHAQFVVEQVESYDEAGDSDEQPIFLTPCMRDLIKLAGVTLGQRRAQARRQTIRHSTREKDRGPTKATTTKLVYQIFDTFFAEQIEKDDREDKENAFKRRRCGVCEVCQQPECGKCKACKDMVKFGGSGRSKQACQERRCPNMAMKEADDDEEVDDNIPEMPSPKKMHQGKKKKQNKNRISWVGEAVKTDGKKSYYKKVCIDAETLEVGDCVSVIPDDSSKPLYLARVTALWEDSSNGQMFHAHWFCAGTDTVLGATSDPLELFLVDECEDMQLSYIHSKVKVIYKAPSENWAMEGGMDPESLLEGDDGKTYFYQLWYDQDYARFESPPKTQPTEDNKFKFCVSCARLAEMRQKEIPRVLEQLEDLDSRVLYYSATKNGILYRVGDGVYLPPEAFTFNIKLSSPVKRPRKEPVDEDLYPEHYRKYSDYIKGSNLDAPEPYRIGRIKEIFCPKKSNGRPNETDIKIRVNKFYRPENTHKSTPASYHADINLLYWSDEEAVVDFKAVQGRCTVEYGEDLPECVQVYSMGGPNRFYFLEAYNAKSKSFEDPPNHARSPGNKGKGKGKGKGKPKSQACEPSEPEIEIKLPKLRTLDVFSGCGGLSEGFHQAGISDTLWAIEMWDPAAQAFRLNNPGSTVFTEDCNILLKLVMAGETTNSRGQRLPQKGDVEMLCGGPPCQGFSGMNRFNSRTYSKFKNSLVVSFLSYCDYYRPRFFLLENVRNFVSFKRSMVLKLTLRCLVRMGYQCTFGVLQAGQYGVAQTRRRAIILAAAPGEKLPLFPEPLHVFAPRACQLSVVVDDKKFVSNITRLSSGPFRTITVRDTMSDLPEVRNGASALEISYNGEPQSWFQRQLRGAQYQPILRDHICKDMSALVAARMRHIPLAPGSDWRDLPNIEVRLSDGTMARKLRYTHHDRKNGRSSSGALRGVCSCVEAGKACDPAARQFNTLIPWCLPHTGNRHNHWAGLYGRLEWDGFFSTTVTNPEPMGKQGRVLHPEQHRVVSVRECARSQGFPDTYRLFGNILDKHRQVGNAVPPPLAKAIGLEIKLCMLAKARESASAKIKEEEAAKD
How it was run: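 Baculovirus-expressed DNMT1 (80 nM final) with SAM (10 μM final) and hemimethylated hairpin oligo (125 nM final) in MOPS buffer pH 6.5 with 1 mM DTT, 1 h room temperature. Stopped with Gla1 plus 125 μM SAH, developed 7 h; fluorescence Ex 485/Em 520 nm. Thiols made in situ by TCEP reduction; no SAM as full-inhibition control.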

[3] = tested on: MCF7; assay: Growth inhibition of human MCF7 cells after 96 hrs by sulphorhodamine B assay; assay type: functional; conditions: MCF7, 96 h
How it was run: (§2)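 SRB growth assay; MCF7 and WI38 seeded 4000 cells/well, A549 2000 cells/well, attached overnight, then exposed to freshly made drug solutions (0.1 to 50 μM) for 96 h. Fixed with cold 10% TCA, stained with 0.4% SRB; absorbance at 540 nm as percent of untreated control, IC50 from mean absorbance.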

[4] = tested on: A549; assay: Growth inhibition of human A549 cells after 96 hrs by sulphorhodamine B assay; assay type: functional; conditions: A549, 96 h; how it was run: as §2
[5] = target: T2, Protein deacetylase HDAC6 (Homo sapiens, UniProt Q9UBN7); assay: Inhibition of human recombinant HDAC6 using Boc-lys(Ac)-AMC as substrate preincubated for 20 mins with substrate measured after 60 mins by fluorescence analysis
T2 sequence (Q9UBN7 whole entry): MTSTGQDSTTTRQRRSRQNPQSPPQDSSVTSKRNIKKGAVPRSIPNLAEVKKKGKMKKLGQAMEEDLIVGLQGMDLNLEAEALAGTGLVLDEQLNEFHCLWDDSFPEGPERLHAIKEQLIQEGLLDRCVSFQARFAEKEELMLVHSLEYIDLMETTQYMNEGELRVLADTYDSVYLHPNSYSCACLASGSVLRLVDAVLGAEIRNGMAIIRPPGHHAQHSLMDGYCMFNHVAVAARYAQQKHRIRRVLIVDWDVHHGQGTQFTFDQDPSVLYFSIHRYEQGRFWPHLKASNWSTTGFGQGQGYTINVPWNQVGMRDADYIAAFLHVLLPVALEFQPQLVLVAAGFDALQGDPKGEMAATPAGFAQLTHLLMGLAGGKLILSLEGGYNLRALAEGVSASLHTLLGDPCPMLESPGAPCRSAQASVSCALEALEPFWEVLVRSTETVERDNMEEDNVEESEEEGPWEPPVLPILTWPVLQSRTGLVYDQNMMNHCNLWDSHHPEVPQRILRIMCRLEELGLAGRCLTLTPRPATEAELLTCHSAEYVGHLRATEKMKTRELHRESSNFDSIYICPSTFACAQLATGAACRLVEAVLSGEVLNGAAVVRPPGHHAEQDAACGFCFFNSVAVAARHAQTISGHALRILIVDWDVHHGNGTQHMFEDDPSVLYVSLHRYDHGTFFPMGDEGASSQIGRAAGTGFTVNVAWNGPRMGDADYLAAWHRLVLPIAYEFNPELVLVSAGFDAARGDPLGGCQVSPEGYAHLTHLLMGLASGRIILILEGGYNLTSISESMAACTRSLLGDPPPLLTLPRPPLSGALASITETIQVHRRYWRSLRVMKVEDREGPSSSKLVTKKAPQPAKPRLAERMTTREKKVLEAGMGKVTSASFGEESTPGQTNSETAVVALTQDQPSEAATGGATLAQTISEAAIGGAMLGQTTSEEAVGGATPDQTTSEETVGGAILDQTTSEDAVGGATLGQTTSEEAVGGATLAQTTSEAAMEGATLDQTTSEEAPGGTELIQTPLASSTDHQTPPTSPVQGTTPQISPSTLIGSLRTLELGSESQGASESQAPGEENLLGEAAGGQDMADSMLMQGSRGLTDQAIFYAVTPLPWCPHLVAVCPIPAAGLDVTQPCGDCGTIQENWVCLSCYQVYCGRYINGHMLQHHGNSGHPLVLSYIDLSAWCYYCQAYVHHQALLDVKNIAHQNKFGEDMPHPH

[6] = target: T3, Histone deacetylase 1 (Homo sapiens, UniProt Q13547); assay: Inhibition of human recombinant HDAC1 using Boc-lys(Ac)-AMC as substrate preincubated for 20 mins with substrate measured after 60 mins by fluorescence analysis
T3 sequence (Q13547 whole entry): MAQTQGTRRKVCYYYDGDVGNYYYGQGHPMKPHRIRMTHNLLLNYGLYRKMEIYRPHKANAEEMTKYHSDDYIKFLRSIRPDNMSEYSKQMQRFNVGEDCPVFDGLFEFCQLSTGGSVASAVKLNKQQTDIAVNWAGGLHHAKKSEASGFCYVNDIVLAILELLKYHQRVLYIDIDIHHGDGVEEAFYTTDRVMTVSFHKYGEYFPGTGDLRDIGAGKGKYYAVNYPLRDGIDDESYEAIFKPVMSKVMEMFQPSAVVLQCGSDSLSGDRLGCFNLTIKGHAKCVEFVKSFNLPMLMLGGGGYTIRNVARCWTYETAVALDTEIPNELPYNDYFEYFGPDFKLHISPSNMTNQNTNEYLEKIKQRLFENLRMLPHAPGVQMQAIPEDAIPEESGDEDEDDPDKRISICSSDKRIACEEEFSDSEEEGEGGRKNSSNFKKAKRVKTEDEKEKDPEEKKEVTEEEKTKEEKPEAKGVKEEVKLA

[7] = Growth inhibition of human WI38 cells after 96 hrs by sulphorhodamine B assay; assay type: cell-based; conditions: WI-38 cells; how it was run: as §2
[8] = target: T4, Histone deacetylase-like amidohydrolase (Alcaligenes sp. (strain DSM 11172) (Bordetella sp. (strain FB188)), UniProt Q70I53); assay: Inhibition of Bordetella sp. (strain FB188) N-terminus His-tagged HDAH expressed in Escherichia coli BL21 (DE3); design: species or system Alcaligenaceae bacterium FB188; how it was run: as §1
T4 sequence (Q70I53 whole entry): T1 sequence (whole entry)

[9] = target: T3, Histone deacetylase 1; assay: Inhibition of HDAC1 in human MCF7 cells assessed as up-regulation of acetylated histone H3 protein level at 1 uM after 24 hrs by Western blot analysis; assay type: cell-based
How it was run: (§3)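 MCF7 cells (5 × 10^6 per T75 flask) treated 24 h, harvested by trypsinization, lysed in RIPA on ice; 50 μg total protein resolved on 12% SDS-PAGE, transferred to nitrocellulose and probed for histone, acetylated histone, tubulin, acetylated tubulin, p21 and actin. Untreated cells as negative control.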

[10] = tested on: MCF7; assay: Inhibition of Class 1 histone deacetylase in human MCF7 cells assessed as up-regulation of p21 protein level at 1 uM after 24 hrs by Western blot analysis; assay type: cell-based; how it was run: as §3
[11] = target: T5, Histone deacetylase 8 (Homo sapiens, UniProt Q9BY41); assay: Inhibition of human recombinant HDAC8 using Boc-lys(Ac)-AMC as substrate preincubated for 20 mins with substrate measured after 60 mins by fluorescence analysis
T5 sequence (Q9BY41 whole entry): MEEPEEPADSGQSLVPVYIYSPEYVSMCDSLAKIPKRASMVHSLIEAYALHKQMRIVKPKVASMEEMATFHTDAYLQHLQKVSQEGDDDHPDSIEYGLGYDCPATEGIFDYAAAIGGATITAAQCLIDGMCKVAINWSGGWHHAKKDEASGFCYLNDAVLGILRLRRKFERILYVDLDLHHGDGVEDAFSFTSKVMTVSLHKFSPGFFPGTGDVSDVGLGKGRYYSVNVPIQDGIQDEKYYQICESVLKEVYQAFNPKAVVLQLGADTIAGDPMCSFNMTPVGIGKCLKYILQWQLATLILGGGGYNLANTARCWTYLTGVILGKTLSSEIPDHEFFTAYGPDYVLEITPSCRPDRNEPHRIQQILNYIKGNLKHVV

[12] = target: T6, Protein deacetylase HDAC6 (Homo sapiens) (UniProt Q9UBN7); assay: Inhibition of HDAC6 in human MCF7 cells assessed as change in tubulin acetylation level at 1 uM after 24 hrs by Western blot analysis; assay type: cell-based; how it was run: as §3
T6 sequence (whole entry): T2 sequence (Q9UBN7 whole entry)

[13] = tested on: Bacteria; assay: Inhibition of bacterial DNA cytosine-C5 methyltransferase, M.SssI at 5 uM
How it was run: (§4)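 One unit M.SssI with 1 μg bacteriophage λ DNA in NEBuffer2 (pH 7.9, 1 mM DTT) plus 160 μM SAM, ±inhibitor, 2 h at 37 °C; heat-inactivated 65 °C 20 min. Methylation read by BstUI digestion (10 units, 1 h 60 °C) and 1.5% agarose gel electrophoresis; run four times with positive and negative controls.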

[14] = tested on: Bacteria; assay: Inhibition of bacterial DNA cytosine-C5 methyltransferase, M.SssI at 50 uM; how it was run: as §4
[15] = tested on: MCF7; assay: Inhibition of Class 1 histone deacetylase in human MCF7 cells assessed as up-regulation of p21 protein level at 0.5 uM after 24 hrs by Western blot analysis; assay type: cell-based; how it was run: as §3

SMILES | inhibition [1] | inhibition [2] | GI50 [3] | GI50 [4] | pIC50 [5] | pIC50 [6] | GI50 at 96 h [7] | pIC50 [8] | inhibition [9] | inhibition [10] | pIC50 [11] | inhibition [12] | inhibition [13] | inhibition [14] | inhibition [15]
O=C(NCCS)/C(Cc1ccccc1)=N/O | inactive | inactive | 9.38 µM | 15.2 µM | 5.48 | 7.92 | 10.9 µM | – | – | – | – | – | – | – | –
O=C(CCNC(=O)/C(Cc1ccc(O)c(Br)c1)=N/O)NO | Active | – | 1.13 µM | 1.59 µM | 6.72 | 8.70 | 7.86 µM | 6.51 | Active | Active | 5.82 | inactive | – | – | –
O=C(NCCSSCCNC(=O)/C(Cc1ccccc1)=N/O)/C(Cc1ccccc1)=N/O | inactive | – | 11.1 µM | 16.3 µM | – | – | > 50 µM | – | – | – | – | – | – | – | –
O=C(NCCS)/C(Cc1ccc(O)c(Br)c1)=N/O | inactive | inactive | 2.35 µM | 2.53 µM | – | 9.05 | 3.4 µM | 4.52 | – | – | 5.89 | – | Active | Active | –
COc1cc(C/C(=N\O)C(=O)NCCSSCCNC(=O)/C(Cc2cc(Br)c(OC)c(OC)c2)=N/O)cc(Br)c1OC | inactive | – | 0.72 µM | 2.51 µM | – | – | 2.14 µM | – | – | – | – | – | – | – | –
CO/N=C(\Cc1ccc(O)c(Br)c1)C(=O)NCCSSCCNC(=O)/C(Cc1ccc(O)c(Br)c1)=N/OC | inactive | – | – | 49.5 µM | 5.02 | 6.42 | > 50 µM | – | – | – | – | – | – | – | –
O=C(NCCS)/C(Cc1ccc(F)c(Br)c1)=N/O | inactive | inactive | 2.87 µM | 6.24 µM | 6.19 | 9.00 | 7.72 µM | – | – | – | – | – | – | – | –
O=C(CCCNC(=O)/C(Cc1ccc(O)c(Br)c1)=N/O)NO | Active | – | – | – | 5.77 | 6.51 | – | 5.28 | – | – | – | – | – | – | –
CSCCNC(=O)/C(Cc1ccc(O)c(Br)c1)=N/N | inactive | – | > 50 µM | > 50 µM | < 4.30 | 4.30 | > 50 µM | – | – | – | – | – | – | – | –
O=C(O)CCP(CCC(=O)O)CCC(=O)O | – | – | > 50 µM | > 50 µM | < 4.60 | < 4.60 | > 50 µM | – | – | – | – | – | – | – | –
O=C(Cc1ccc(O)c(Br)c1)C(=O)NCCSSCCNC(=O)C(=O)Cc1ccc(O)c(Br)c1 | inactive | – | 13.1 µM | 15.2 µM | 5.05 | 5.30 | 33.1 µM | – | – | – | – | – | – | – | –
CSCCNC(=O)/C(Cc1ccc(O)c(Br)c1)=N/O | inactive | – | > 50 µM | > 50 µM | < 4.30 | 5.11 | > 50 µM | – | – | – | – | – | – | – | –
CO/N=C(\Cc1ccc(O)c(Br)c1)C(=O)NCCSC | inactive | – | > 50 µM | > 50 µM | < 4.30 | 4.96 | > 50 µM | – | – | – | – | – | – | – | –
O=C(NCCSSCCNC(=O)/C(Cc1ccc(F)c(Br)c1)=N/O)/C(Cc1ccc(F)c(Br)c1)=N/O | inactive | – | 1 µM | 2.73 µM | – | – | 1.8 µM | – | – | – | – | – | – | – | –
CC(/C=C/C(=O)NO)=C\[C@@H](C)C(=O)c1ccc(N(C)C)cc1 | – | – | – | – | – | – | – | – | – | – | – | – | – | – | Active
COc1cc(C/C(=N\O)C(=O)NCCS)cc(Br)c1OC | inactive | inactive | 2.25 µM | 4.4 µM | 6.29 | 9.00 | 4.31 µM | – | – | – | – | – | – | – | –
COc1ccc(C/C(=N\O)C(=O)NCCS)cc1Br | inactive | inactive | 0.61 µM | 0.16 µM | 5.49 | 8.74 | 1.13 µM | – | – | – | – | – | – | – | –
CO/N=C(\Cc1ccc(O)c(Br)c1)C(=O)NCCS | inactive | inactive | 19.3 µM | 10.6 µM | 6.66 | 7.57 | 24.2 µM | – | – | – | – | – | – | – | –
O=C(Cc1ccc(O)c(Br)c1)C(=O)NCCS | inactive | – | 35.4 µM | 43 µM | 6.00 | 6.40 | 42.6 µM | – | – | – | – | – | – | – | –
